Results reported in ChEMBL document CHEMBL1152425, “Systematic syntheses of influenza neuraminidase inhibitors: a series of carbosilane dendrimers uniformly functionalized with thioglycoside-type sialic acid moieties” (Bioorg Med Chem, 2009).

Columns and labels:
Neuraminidase = Neuraminidase (Influenza A virus, UniProt B4URF0); experiment: Inhibition of human Influenza A virus A/PR/8/34(H1N1) sialidase by fluorescence spectrophotometry; parameters: species or system Influenza A virus (A/Puerto Rico/8/1934(H1N1))
Method in brief: (§1)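 Influenza A virus suspension in saline (HAU = 26) as sialidase source; mixed with glycodendrimer and 4-MU-Neu5Ac (0.4 mM final) in 20 mM acetate buffer pH 5.2; 37 °C, 30 min; stopped with 100 mM carbonate buffer pH 10.7; released 4-MU fluorescence ex 355/em 460 nm. IC50 read graphically from % inhibition vs concentration, in mM per monomeric sugar unit.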

[1] = molecular target: Neuraminidase (Influenza A virus (A/Memphis/1/1971(H3N2)), UniProt P03471); experiment: Inhibition of human influenza A/Memphis/1/71(H3N2) sialidase by fluorescence spectrophotometry; method in brief: as §1
Neuraminidase (Influenza A virus (A/Memphis/1/1971(H3N2)), UniProt P03471), sequence (P03471 whole entry): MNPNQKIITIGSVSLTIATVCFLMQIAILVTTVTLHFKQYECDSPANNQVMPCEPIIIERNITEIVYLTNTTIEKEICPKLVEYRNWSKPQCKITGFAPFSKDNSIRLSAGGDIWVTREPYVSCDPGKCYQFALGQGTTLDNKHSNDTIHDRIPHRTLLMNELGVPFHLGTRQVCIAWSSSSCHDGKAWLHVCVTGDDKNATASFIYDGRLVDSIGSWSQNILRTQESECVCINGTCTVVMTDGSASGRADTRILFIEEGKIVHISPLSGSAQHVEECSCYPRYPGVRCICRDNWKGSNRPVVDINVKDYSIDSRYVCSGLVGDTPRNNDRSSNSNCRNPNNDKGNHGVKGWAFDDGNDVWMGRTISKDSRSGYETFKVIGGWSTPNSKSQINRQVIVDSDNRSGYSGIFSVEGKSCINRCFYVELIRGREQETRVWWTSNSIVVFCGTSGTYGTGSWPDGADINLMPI

Neuraminidase, sequence (B4URF0 whole entry): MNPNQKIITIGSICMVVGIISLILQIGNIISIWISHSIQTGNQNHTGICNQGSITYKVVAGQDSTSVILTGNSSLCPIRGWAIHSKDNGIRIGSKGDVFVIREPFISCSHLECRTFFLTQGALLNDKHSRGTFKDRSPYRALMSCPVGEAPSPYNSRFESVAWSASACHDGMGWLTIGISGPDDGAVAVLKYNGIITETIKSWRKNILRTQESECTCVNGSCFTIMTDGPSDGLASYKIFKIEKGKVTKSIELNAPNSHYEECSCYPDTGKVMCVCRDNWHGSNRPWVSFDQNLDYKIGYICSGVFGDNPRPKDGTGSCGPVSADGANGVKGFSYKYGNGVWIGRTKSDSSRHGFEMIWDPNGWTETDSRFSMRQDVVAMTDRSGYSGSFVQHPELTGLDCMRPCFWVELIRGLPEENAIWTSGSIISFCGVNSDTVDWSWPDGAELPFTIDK

Q: Which results are given for `CC(=O)N[C@H]1[C@H]([C@H](O)[C@H](O)CO)O[C@@](SCCCCCSCCCOCCC[Si](CCCOCCCSCCCCCS[C@]2(C(=O)O)C[C@H](O)[C@@H](NC(C)=O)[C@H]([C@H](O)[C@H](O)CO)O2)(CCCOCCCSCCCCCS[C@]2(C(=O)O)C[C@H](O)[C@@H](NC(C)=O)[C@H]([C@H](O)[C@H](O)CO)O2)CCC[Si](C)(C)CCC[Si](CCCOCCCSCCCCCS[C@]2(C(=O)O)C[C@H](O)[C@@H](NC(C)=O)[C@H]([C@H](O)[C@H](O)CO)O2)(CCCOCCCSCCCCCS[C@]2(C(=O)O)C[C@H](O)[C@@H](NC(C)=O)[C@H]([C@H](O)[C@H](O)CO)O2)CCCOCCCSCCCCCS[C@]2(C(=O)O)C[C@H](O)[C@@H](NC(C)=O)[C@H]([C@H](O)[C@H](O)CO)O2)(C(=O)O)C[C@@H]1O`?
A: IC50 (Neuraminidase): 5 mM; IC50 [1]: 1.25 mM

Q: Which results are given for `CC(=O)N[C@H]1[C@H]([C@H](O)[C@H](O)CO)O[C@@](SCCCCCSCCCCCC(=O)NCCC[Si](CCCNC(=O)CCCCCSCCCCCS[C@]2(C(=O)O)C[C@H](O)[C@@H](NC(C)=O)[C@H]([C@H](O)[C@H](O)CO)O2)(CCCNC(=O)CCCCCSCCCCCS[C@]2(C(=O)O)C[C@H](O)[C@@H](NC(C)=O)[C@H]([C@H](O)[C@H](O)CO)O2)c2ccccc2)(C(=O)O)C[C@@H]1O`?
A: IC50 (Neuraminidase): 2.7 mM; IC50 [1]: 7.1 mM

Q: Which results are given for `CC(=O)N[C@H]1[C@H]([C@H](O)[C@H](O)CO)O[C@@](SCCCCCSCCC[Si](CCCSCCCCCS[C@]2(C(=O)O)C[C@H](O)[C@@H](NC(C)=O)[C@H]([C@H](O)[C@H](O)CO)O2)(CCCSCCCCCS[C@]2(C(=O)O)C[C@H](O)[C@@H](NC(C)=O)[C@H]([C@H](O)[C@H](O)CO)O2)CCC[Si](CCC[Si](CCCSCCCCCS[C@]2(C(=O)O)C[C@H](O)[C@@H](NC(C)=O)[C@H]([C@H](O)[C@H](O)CO)O2)(CCCSCCCCCS[C@]2(C(=O)O)C[C@H](O)[C@@H](NC(C)=O)[C@H]([C@H](O)[C@H](O)CO)O2)CCCSCCCCCS[C@]2(C(=O)O)C[C@H](O)[C@@H](NC(C)=O)[C@H]([C@H](O)[C@H](O)CO)O2)(CCC[Si](CCCSCCCCCS[C@]2(C(=O)O)C[C@H](O)[C@@H](NC(C)=O)[C@H]([C@H](O)[C@H](O)CO)O2)(CCCSCCCCCS[C@]2(C(=O)O)C[C@H](O)[C@@H](NC(C)=O)[C@H]([C@H](O)[C@H](O)CO)O2)CCCSCCCCCS[C@]2(C(=O)O)C[C@H](O)[C@@H](NC(C)=O)[C@H]([C@H](O)[C@H](O)CO)O2)CCC[Si](CCCSCCCCCS[C@]2(C(=O)O)C[C@H](O)[C@@H](NC(C)=O)[C@H]([C@H](O)[C@H](O)CO)O2)(CCCSCCCCCS[C@]2(C(=O)O)C[C@H](O)[C@@H](NC(C)=O)[C@H]([C@H](O)[C@H](O)CO)O2)CCCSCCCCCS[C@]2(C(=O)O)C[C@H](O)[C@@H](NC(C)=O)[C@H]([C@H](O)[C@H](O)CO)O2)(C(=O)O)C[C@@H]1O`?
A: IC50 (Neuraminidase): 5 mM; IC50 [1]: 7 mM

Q: `CC(=O)N[C@H]1[C@H]([C@H](O)[C@H](O)CO)O[C@@](SCCCCCSCCCCCC(=O)NCCC[Si](CCCNC(=O)CCCCCSCCCCCS[C@]2(C(=O)O)C[C@H](O)[C@@H](NC(C)=O)[C@H]([C@H](O)[C@H](O)CO)O2)(CCCNC(=O)CCCCCSCCCCCS[C@]2(C(=O)O)C[C@H](O)[C@@H](NC(C)=O)[C@H]([C@H](O)[C@H](O)CO)O2)CCCNC(=O)CCCCCSCCCCCS[C@]2(C(=O)O)C[C@H](O)[C@@H](NC(C)=O)[C@H]([C@H](O)[C@H](O)CO)O2)(C(=O)O)C[C@@H]1O` was tested. Which IC50 (Neuraminidase) did it give?
A: 4.8 mM

Q: And the IC50 [1]?
A: 8.8 mM

Q: Which IC50 (Neuraminidase) does the source give for `CC(=O)N[C@H]1[C@H]([C@H](O)[C@H](O)CO)O[C@@](SCCCCCSCCCOCCC[Si](CCCOCCCSCCCCCS[C@]2(C(=O)O)C[C@H](O)[C@@H](NC(C)=O)[C@H]([C@H](O)[C@H](O)CO)O2)(CCCOCCCSCCCCCS[C@]2(C(=O)O)C[C@H](O)[C@@H](NC(C)=O)[C@H]([C@H](O)[C@H](O)CO)O2)c2ccccc2)(C(=O)O)C[C@@H]1O` here?
A: 5 mM

Q: And the IC50 [1]?
A: 5 mM

Q: Which IC50 (Neuraminidase) does the source give for `CC(=O)N[C@H]1[C@H]([C@H](O)[C@H](O)CO)O[C@@](SCCCCCSCCCOCCC[Si](CCCOCCCSCCCCCS[C@]2(C(=O)O)C[C@H](O)[C@@H](NC(C)=O)[C@H]([C@H](O)[C@H](O)CO)O2)(CCCOCCCSCCCCCS[C@]2(C(=O)O)C[C@H](O)[C@@H](NC(C)=O)[C@H]([C@H](O)[C@H](O)CO)O2)CCC[Si](CCC[Si](CCCOCCCSCCCCCS[C@]2(C(=O)O)C[C@H](O)[C@@H](NC(C)=O)[C@H]([C@H](O)[C@H](O)CO)O2)(CCCOCCCSCCCCCS[C@]2(C(=O)O)C[C@H](O)[C@@H](NC(C)=O)[C@H]([C@H](O)[C@H](O)CO)O2)CCCOCCCSCCCCCS[C@]2(C(=O)O)C[C@H](O)[C@@H](NC(C)=O)[C@H]([C@H](O)[C@H](O)CO)O2)(CCC[Si](CCCOCCCSCCCCCS[C@]2(C(=O)O)C[C@H](O)[C@@H](NC(C)=O)[C@H]([C@H](O)[C@H](O)CO)O2)(CCCOCCCSCCCCCS[C@]2(C(=O)O)C[C@H](O)[C@@H](NC(C)=O)[C@H]([C@H](O)[C@H](O)CO)O2)CCCOCCCSCCCCCS[C@]2(C(=O)O)C[C@H](O)[C@@H](NC(C)=O)[C@H]([C@H](O)[C@H](O)CO)O2)CCC[Si](CCCOCCCSCCCCCS[C@]2(C(=O)O)C[C@H](O)[C@@H](NC(C)=O)[C@H]([C@H](O)[C@H](O)CO)O2)(CCCOCCCSCCCCCS[C@]2(C(=O)O)C[C@H](O)[C@@H](NC(C)=O)[C@H]([C@H](O)[C@H](O)CO)O2)CCCOCCSCCCCCS[C@]2(C(=O)O)C[C@H](O)[C@@H](NC(C)=O)[C@H]([C@H](O)[C@H](O)CO)O2)(C(=O)O)C[C@@H]1O` here?
A: 6.4 mM

Q: What about the IC50 [1] of the same compound?
A: 6.5 mM

Q: Which results are given for `CC(=O)N[C@H]1[C@H]([C@H](O)[C@H](O)CO)O[C@@](SCCCCCSCCCCCC(=O)NCCC[Si](CCCNC(=O)CCCCCSCCCCCS[C@]2(C(=O)O)C[C@H](O)[C@@H](NC(C)=O)[C@H]([C@H](O)[C@H](O)CO)O2)(CCCNC(=O)CCCCCSCCCCCS[C@]2(C(=O)O)C[C@H](O)[C@@H](NC(C)=O)[C@H]([C@H](O)[C@H](O)CO)O2)CCC[Si](C)(C)CCC[Si](CCCNC(=O)CCCCCSCCCCCS[C@]2(C(=O)O)C[C@H](O)[C@@H](NC(C)=O)[C@H]([C@H](O)[C@H](O)CO)O2)(CCCNC(=O)CCCCCSCCCCCS[C@]2(C(=O)O)C[C@H](O)[C@@H](NC(C)=O)[C@H]([C@H](O)[C@H](O)CO)O2)CCCNC(=O)CCCCCSCCCCCS[C@]2(C(=O)O)C[C@H](O)[C@@H](NC(C)=O)[C@H]([C@H](O)[C@H](O)CO)O2)(C(=O)O)C[C@@H]1O`?
A: IC50 (Neuraminidase): 2.8 mM; IC50 [1]: 8.1 mM

Q: With `CC(=O)N[C@H]1[C@H]([C@H](O)[C@H](O)CO)O[C@@](SCCCCCSCCCOCCC[Si](CCCOCCCSCCCCCS[C@]2(C(=O)O)C[C@H](O)[C@@H](NC(C)=O)[C@H]([C@H](O)[C@H](O)CO)O2)(CCCOCCCSCCCCCS[C@]2(C(=O)O)C[C@H](O)[C@@H](NC(C)=O)[C@H]([C@H](O)[C@H](O)CO)O2)CCCOCCCSCCCCCS[C@]2(C(=O)O)C[C@H](O)[C@@H](NC(C)=O)[C@H]([C@H](O)[C@H](O)CO)O2)(C(=O)O)C[C@@H]1O` as the compound, how does the IC50 (Neuraminidase) read?
A: 5 mM

Q: And the IC50 [1]?
A: 5 mM

Q: `CC(=O)N[C@H]1[C@H]([C@H](O)[C@H](O)CO)O[C@@](SCCCCCSCCCCCC(=O)NCCC[Si](CCCNC(=O)CCCCCSCCCCCS[C@]2(C(=O)O)C[C@H](O)[C@@H](NC(C)=O)[C@H]([C@H](O)[C@H](O)CO)O2)(CCCNC(=O)CCCCCSCCCCCS[C@]2(C(=O)O)C[C@H](O)[C@@H](NC(C)=O)[C@H]([C@H](O)[C@H](O)CO)O2)CCC[Si](CCC[Si](CCCNC(=O)CCCCCSCCCCCS[C@]2(C(=O)O)C[C@H](O)[C@@H](NC(C)=O)[C@H]([C@H](O)[C@H](O)CO)O2)(CCCNC(=O)CCCCCSCCCCCS[C@]2(C(=O)O)C[C@H](O)[C@@H](NC(C)=O)[C@H]([C@H](O)[C@H](O)CO)O2)CCCNC(=O)CCCCCSCCCCCS[C@]2(C(=O)O)C[C@H](O)[C@@H](NC(C)=O)[C@H]([C@H](O)[C@H](O)CO)O2)(CCC[Si](CCCNC(=O)CCCCCSCCCCCS[C@]2(C(=O)O)C[C@H](O)[C@@H](NC(C)=O)[C@H]([C@H](O)[C@H](O)CO)O2)(CCCNC(=O)CCCCCSCCCCCS[C@]2(C(=O)O)C[C@H](O)[C@@H](NC(C)=O)[C@H]([C@H](O)[C@H](O)CO)O2)CCCNC(=O)CCCCCSCCCCCS[C@]2(C(=O)O)C[C@H](O)[C@@H](NC(C)=O)[C@H]([C@H](O)[C@H](O)CO)O2)CCC[Si](CCCNC(=O)CCCCCSCCCCCS[C@]2(C(=O)O)C[C@H](O)[C@@H](NC(C)=O)[C@H]([C@H](O)[C@H](O)CO)O2)(CCCNC(=O)CCCCCSCCCCCS[C@]2(C(=O)O)C[C@H](O)[C@@H](NC(C)=O)[C@H]([C@H](O)[C@H](O)CO)O2)CCCNC(=O)CCCCCSCCCCCS[C@]2(C(=O)O)C[C@H](O)[C@@H](NC(C)=O)[C@H]([C@H](O)[C@H](O)CO)O2)(C(=O)O)C[C@@H]1O` was tested. Which IC50 (Neuraminidase) did it give?
A: 7.2 mM
